The results in this text go back to PMC2233693 (The Journal of General Physiology, 2000).

Common to all, as to type: biochemical
Test [1] concerns the target T1, E340N mutant bovine olfactory CNG channel (Bos taurus, UniProt Q03041, E340N).
T1 sequence (Q03041 1-663 E340N): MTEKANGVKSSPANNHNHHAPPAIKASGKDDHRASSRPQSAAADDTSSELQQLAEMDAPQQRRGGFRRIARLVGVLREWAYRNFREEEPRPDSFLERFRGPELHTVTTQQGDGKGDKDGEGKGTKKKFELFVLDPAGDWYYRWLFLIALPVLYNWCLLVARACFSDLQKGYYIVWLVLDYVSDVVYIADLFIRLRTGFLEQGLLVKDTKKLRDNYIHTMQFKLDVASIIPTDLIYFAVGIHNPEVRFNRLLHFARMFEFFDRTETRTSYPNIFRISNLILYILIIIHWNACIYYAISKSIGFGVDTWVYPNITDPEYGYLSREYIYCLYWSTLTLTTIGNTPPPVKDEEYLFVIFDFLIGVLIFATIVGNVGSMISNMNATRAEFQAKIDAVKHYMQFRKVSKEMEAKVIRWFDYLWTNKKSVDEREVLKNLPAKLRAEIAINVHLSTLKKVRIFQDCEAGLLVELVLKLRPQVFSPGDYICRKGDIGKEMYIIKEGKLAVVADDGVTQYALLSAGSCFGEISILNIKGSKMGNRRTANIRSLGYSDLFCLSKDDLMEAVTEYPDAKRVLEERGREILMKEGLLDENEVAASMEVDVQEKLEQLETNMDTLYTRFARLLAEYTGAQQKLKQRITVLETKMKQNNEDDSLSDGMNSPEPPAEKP
The experiment in a line: Blockage of macroscopic current by external Ca2+ or Mg2+, outside-out patches. As to conditions: for Ki: mean ± SD. An outline of the steps: (§1)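 Xenopus oocytes injected with wild-type or mutant channel mRNA; outside-out patches with 100 μM cGMP in the pipette. Bath: 110 mM NaCl, 2 mM EDTA, 10 mM HEPES, pH 7.4, plus Ca2+ (NTA-buffered) or Mg2+ (EDTA-buffered); unbuffered above 0.1 mM. Five 1-s ramps (−80 to +80 mV) averaged, leak subtracted. Current normalised to divalent-free current at the same voltage, Hill-fitted per patch; Ki and n given as mean ± SD.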

Test [2] has as its target T2, E340G mutant bovine olfactory CNG channel (Bos taurus, UniProt Q03041, E340G).
T2 sequence (Q03041 1-663 E340G): T1 sequence (Q03041 1-663 E340N) with N340G

Test [3] addresses T3, wild-type bovine olfactory CNG channel (α3 subunit) (Bos taurus, UniProt Q03041).
T3 sequence (Q03041 1-663): T1 sequence (Q03041 1-663 E340N) with N340E

For test [4], the target named is T1, E340N mutant bovine olfactory CNG channel.
Test [5] has as its target T3, wild-type bovine olfactory CNG channel (α3 subunit). The experiment in a line: Blockage of macroscopic current by external Ca2+ or Mg2+, outside-out patches. As to conditions: for Ki: mean ± SD. An outline of the steps: as §1
Where [6] appears, read: read-out: K 1/2,cG, −80 mV, single patch, Fig. 1 fit.
[7] abbreviates: −80 mV, single patch, Fig. 1 fit.

Positions count from the first letter of the chain named. Read-outs that look alike come from different tables or passages of the source.

Regarding `[Ca+2]` [Ca^2+], the “n, Hill coefficient of blockage” value in test [1] (external Ca2+, +80 mV) was 0.6 ± 0.2; in test [1] (external Ca2+, −80 mV), 0.6 ± 0.1; in test [5] (external Ca2+, +80 mV), 0.9 ± 0.1; in test [5] (external Ca2+, −80 mV) it was 1.3 ± 0.4. Also, the Ki in test [1] (external Ca2+, +80 mV) came to 29000 ± 6000 µM; in test [1] (external Ca2+, −80 mV), 6500 ± 4000 µM; in test [5] (external Ca2+, +80 mV) it was 383 ± 145 µM; in test [5] (external Ca2+, −80 mV), 47 ± 21 µM. Besides, the “effect of external Ca2+ on K 1/2 for cAMP or cGMP” value in test [2] (1 mM Ca2+ in the patch pipette), in test [3] (1 mM Ca2+ in the patch pipette) and in test [4] (1 mM Ca2+ in the patch pipette) was “did not significantly affect K 1/2” each time.

With `[Mg+2]` [Mg^2+], the “n, Hill coefficient of blockage” value in test [1] (external Mg2+, +80 mV) is listed as 0.6 ± 0.1; in test [1] (external Mg2+, −80 mV) it was 0.6 ± 0.1; in test [5] (external Mg2+, +80 mV), 1.0 ± 0.1; in test [5] (external Mg2+, −80 mV) it was 1.2 ± 0.2. For the same compound, the Ki is 50000 ± 3600 µM in test [1] (external Mg2+, +80 mV); 17000 ± 7200 µM in test [1] (external Mg2+, −80 mV); 920 ± 640 µM in test [5] (external Mg2+, +80 mV); 70 ± 34 µM in test [5] (external Mg2+, −80 mV).

Turning to `Nc1nc2c(ncn2[C@@H]2O[C@@H]3COP(=O)(O)O[C@H]3[C@H]2O)c(=O)[nH]1` [cGMP], the “n(−80 mV), Hill coefficient” value was found to be 1.8 ± 0.4 in test [2] (cGMP), 2.7 ± 0.2 in test [3] (cGMP) and 2.1 ± 0.3 in test [4] (cGMP). In addition, the “I(−80 mV)/I(+80 mV)” value in test [2] (cGMP-gated current) amounted to 0.79 ± 0.09; in test [3] (cGMP-gated current), 1.11 ± 0.03; in test [4] (cGMP-gated current), 0.55 ± 0.10. Further, the EC50 was found to be 13 ± 1.5 µM in test [2] (read-out: K 1/2, cGMP, +80 mV); 15 ± 1.6 µM in test [2] (read-out: K 1/2, cGMP, −80 mV); 18.5 µM in test [2] (setting [6]); 2.6 ± 0.6 µM in test [3] (read-out: K 1/2, cGMP, +80 mV); 2.5 ± 0.5 µM in test [3] (read-out: K 1/2, cGMP, −80 mV); 3.2 µM in test [3] (setting [6]). In addition, the EC50 stood at 5.6 ± 1.8 µM in test [4] (read-out: K 1/2, cGMP, +80 mV); 7.6 ± 4 µM in test [4] (read-out: K 1/2, cGMP, −80 mV); 6.6 µM in test [4] (setting [6]). In addition, the “n cG” value stood at 1.6 in test [2] (setting [7]), 2.7 in test [3] (setting [7]) and 2.3 in test [4] (setting [7]).

By Ki is commonly meant a measure of affinity in units of concentration, obtained from inhibition or displacement. Read a high Ki as lower affinity.
